From PubChem BioAssay AID602213 (Southern Research Specialized Biocontainment Screening …, 2012)
Activity calls are given as the source filed them.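 How the source made its calls: active means inhibition of 30% or more at any tested concentration; inactive means the rest.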

Each compound was assayed against M1-family alanyl aminopeptidase PfA-M1 (Plasmodium falciparum 3D7) (assay: PfM1AAP aminopeptidase inhibitors, dose response, biochemical, QFRET, H-Leu-NHMec substrate, set 2 (AID 602213)). Details: recombinant PfM1AAP, H-Leu-NHMec fluorogenic cleavage.
In short: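 System: purified recombinant PfM1AAP, an M1-family alanyl aminopeptidase of Plasmodium falciparum / Also added: H-Leu-NHMec fluorogenic peptide substrate, 0.1 mM final / Compound: 10 concentrations, 0.2–100 µM, 1:2 steps / Times: 90 min reaction at room temperature / Signal: fluorescence of released NHMec, excitation 370 nm, emission 460 nm / Replication: triplicate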

Row | SMILES | IC50 [µM]
1 | O=C(NCc1ccc(Cl)cc1)C1CCN(S(=O)(=O)c2ccc(Br)s2)CC1 | 14.6
2 | O=C(NCc1ccccc1)C1CCN(S(=O)(=O)c2ccc(Br)s2)CC1 | 2.26
3 | O=C(NCc1ccc(F)cc1)C1CCN(S(=O)(=O)c2ccc(Br)s2)CC1 | 5.05
4 | O=C(NCc1ccc2c(c1)OCO2)C1CCN(S(=O)(=O)c2ccc(Br)s2)CC1 | 1.54

Same assay, conditions: recombinant PfM1AAP, H-Leu-NHMec fluorogenic cleavage; at 100 µM (top of the series)

Row | SMILES | inhibition
5 | CC[C@H](C)[C@H](NS(=O)(=O)c1ccc(Br)s1)C(=O)NCc1ccc(Cl)cc1 | inactive
6 | CC[C@H](C)[C@H](NS(=O)(=O)c1ccc(Br)s1)C(=O)NCc1ccc2c(c1)OCO2 | inactive
7 | CC[C@H](C)[C@H](NC(=O)c1ccc(C(C)(C)C)cc1)C(=O)NCc1ccc2c(c1)OCO2 | inactive
8 | CC[C@H](C)[C@H](NC(=O)c1ccc(C(C)(C)C)cc1)C(=O)NCc1ccc(Cl)cc1 | inactive
